Measurements taken from ChEMBL document CHEMBL4689842, “EUbOPEN Chemogenomics Library wave 1” (2021).

Tested on: U2OS
Experiment: Multiplex assay against U2OS
Type: toxicity, cell-based
Conditions: human
Procedure, shortened: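 Tubulin, mitochondrial-mass and membrane-permeability phenotypes are per cents of healthy-nucleus cells. Cells were gated by CellPathfinder machine learning into Hoechst high-intensity objects or normal cells, normal cells into healthy, pyknosed or fragmented nuclei, and pyknosed cells into mitotic or apoptotic. Before that, live cells stained at seeding with Hoechst33342, BioTracker Green Microtubule Cytoskeleton Dye, MitoTracker Red and Annexin V Alexa Fluor 680 were imaged on a CQ1 microscope at 37°C and 5% CO2 after compound addition.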

[1] = 12 h, 1 µM, compound concentration 1 uM, replicate 1
[2] = 12 h, 1 µM, compound concentration 1 uM, replicate 2
[3] = 12 h, 10 µM, compound concentration 10 uM, replicate 1
[4] = 12 h, 10 µM, compound concentration 10 uM, replicate 2
[5] = 24 h, 1 µM, compound concentration 1 uM, replicate 1
[6] = 24 h, 1 µM, compound concentration 1 uM, replicate 2
[7] = 24 h, 10 µM, compound concentration 10 uM, replicate 1
[8] = 24 h, 10 µM, compound concentration 10 uM, replicate 2
[9] = 48 h, 1 µM, compound concentration 1 uM, replicate 1
[10] = 48 h, 1 µM, compound concentration 1 uM, replicate 2
[11] = 48 h, 10 µM, compound concentration 10 uM, replicate 1
[12] = 48 h, 10 µM, compound concentration 10 uM, replicate 2

CC(Cc1ccc(O)c(O)c1)C(C)Cc1ccc(O)c(O)c1 (stereo not drawn) [NORDIHYDROGUAIARETIC ACID]
Population Apoptotic (%) [1]: 64% | Population Fragmented Nuclei (%) [1]: 11% | Population Healthy Nuclei (%) [1]: 75% | Population Hoechst High Intensity Objects (%) [1]: 8% | Population Membrane Permeable-Phenotype (%) [1]: 3% | Population Mitochondria Different-Phenotype (%) [1]: 8% | Population Mitotic Cells (%) [1]: 35% | Population Normal (%) [1]: 91% | Population Pyknosed Nuclei (%) [1]: 12% | Population Tubulin-Different-Phenotype (%) [1]: 10% | Population Apoptotic (%) [2]: 0% | Population Fragmented Nuclei (%) [2]: 3% | Population Healthy Nuclei (%) [2]: 93% | Population Hoechst High Intensity Objects (%) [2]: 15% | Population Membrane Permeable-Phenotype (%) [2]: 0% | Population Mitochondria Different-Phenotype (%) [2]: 1% | Population Mitotic Cells (%) [2]: 100% | Population Normal (%) [2]: 84% | Population Pyknosed Nuclei (%) [2]: 3% | Population Tubulin-Different-Phenotype (%) [2]: 25% | Population Apoptotic (%) [3]: 35% | Population Fragmented Nuclei (%) [3]: 19% | Population Healthy Nuclei (%) [3]: 64% | Population Hoechst High Intensity Objects (%) [3]: 14% | Population Membrane Permeable-Phenotype (%) [3]: 7% | Population Mitochondria Different-Phenotype (%) [3]: 12% | Population Mitotic Cells (%) [3]: 64% | Population Normal (%) [3]: 85% | Population Pyknosed Nuclei (%) [3]: 16% | Population Tubulin-Different-Phenotype (%) [3]: 30% | Population Apoptotic (%) [4]: 0% | Population Fragmented Nuclei (%) [4]: 2% | Population Healthy Nuclei (%) [4]: 91% | Population Hoechst High Intensity Objects (%) [4]: 6% | Population Membrane Permeable-Phenotype (%) [4]: 2% | Population Mitochondria Different-Phenotype (%) [4]: 10% | Population Mitotic Cells (%) [4]: 100% | Population Normal (%) [4]: 93% | Population Pyknosed Nuclei (%) [4]: 5% | Population Tubulin-Different-Phenotype (%) [4]: 38% | Population Apoptotic (%) [5]: 45% | Population Fragmented Nuclei (%) [5]: 12% | Population Healthy Nuclei (%) [5]: 78% | Population Hoechst High Intensity Objects (%) [5]: 7% | Population Membrane Permeable-Phenotype (%) [5]: 4% | Population Mitochondria Different-Phenotype (%) [5]: 7% | Population Mitotic Cells (%) [5]: 54% | Population Normal (%) [5]: 92% | Population Pyknosed Nuclei (%) [5]: 8% | Population Tubulin-Different-Phenotype (%) [5]: 11% | Population Apoptotic (%) [6]: 0% | Population Fragmented Nuclei (%) [6]: 2% | Population Healthy Nuclei (%) [6]: 94% | Population Membrane Permeable-Phenotype (%) [6]: 0% | Population Mitochondria Different-Phenotype (%) [6]: 8% | Population Mitotic Cells (%) [6]: 100% | Population Pyknosed Nuclei (%) [6]: 2% | Population Tubulin-Different-Phenotype (%) [6]: 23% | Population Apoptotic (%) [7]: 61% | Population Fragmented Nuclei (%) [7]: 18% | Population Healthy Nuclei (%) [7]: 68% | Population Hoechst High Intensity Objects (%) [7]: 14% | Population Membrane Permeable-Phenotype (%) [7]: 10% | Population Mitochondria Different-Phenotype (%) [7]: 15% | Population Mitotic Cells (%) [7]: 38% | Population Normal (%) [7]: 85% | Population Pyknosed Nuclei (%) [7]: 12% | Population Tubulin-Different-Phenotype (%) [7]: 59% | Population Apoptotic (%) [8]: 16% | Population Fragmented Nuclei (%) [8]: 2% | Population Healthy Nuclei (%) [8]: 90% | Population Hoechst High Intensity Objects (%) [8]: 5% | Population Membrane Permeable-Phenotype (%) [8]: 1% | Population Mitochondria Different-Phenotype (%) [8]: 9% | Population Mitotic Cells (%) [8]: 83% | Population Normal (%) [8]: 94% | Population Pyknosed Nuclei (%) [8]: 7% | Population Tubulin-Different-Phenotype (%) [8]: 61% | Population Apoptotic (%) [9]: 43% | Population Fragmented Nuclei (%) [9]: 9% | Population Healthy Nuclei (%) [9]: 81% | Population Hoechst High Intensity Objects (%) [9]: 2% | Population Membrane Permeable-Phenotype (%) [9]: 2% | Population Mitochondria Different-Phenotype (%) [9]: 18% | Population Mitotic Cells (%) [9]: 56% | Population Normal (%) [9]: 97% | Population Pyknosed Nuclei (%) [9]: 8% | Population Tubulin-Different-Phenotype (%) [9]: 14% | Population Apoptotic (%) [10]: 20% | Population Fragmented Nuclei (%) [10]: 8% | Population Healthy Nuclei (%) [10]: 86% | Population Hoechst High Intensity Objects (%) [10]: 6% | Population Membrane Permeable-Phenotype (%) [10]: 4% | Population Mitochondria Different-Phenotype (%) [10]: 9% | Population Mitotic Cells (%) [10]: 80% | Population Normal (%) [10]: 93% | Population Pyknosed Nuclei (%) [10]: 5% | Population Tubulin-Different-Phenotype (%) [10]: 30% | Population Apoptotic (%) [11]: 72% | Population Fragmented Nuclei (%) [11]: 15% | Population Healthy Nuclei (%) [11]: 74% | Population Hoechst High Intensity Objects (%) [11]: 9% | Population Membrane Permeable-Phenotype (%) [11]: 6% | Population Mitochondria Different-Phenotype (%) [11]: 18% | Population Mitotic Cells (%) [11]: 27% | Population Normal (%) [11]: 90% | Population Pyknosed Nuclei (%) [11]: 9% | Population Tubulin-Different-Phenotype (%) [11]: 76% | Population Apoptotic (%) [12]: 66% | Population Fragmented Nuclei (%) [12]: 1% | Population Healthy Nuclei (%) [12]: 92% | Population Hoechst High Intensity Objects (%) [12]: 6% | Population Membrane Permeable-Phenotype (%) [12]: 4% | Population Mitochondria Different-Phenotype (%) [12]: 16% | Population Mitotic Cells (%) [12]: 33% | Population Normal (%) [12]: 93% | Population Pyknosed Nuclei (%) [12]: 6% | Population Tubulin-Different-Phenotype (%) [12]: 77%
